Assay results published in ChEMBL document CHEMBL1221310, “Discovery of potent HIV integrase inhibitors active against raltegravir resistant viruses” (Bioorg Med Chem Lett, 2010).

Experiments:
[1] = Inhibition of HIV integrase after 2 hrs by combined strand transfer assay; parameters: species or system Human immunodeficiency virus
Outline: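 Integrase (400 ng) was incubated 2 h at 37 °C with 30 nM pre-processed U5 LTR duplex substrate, one strand DIG-tagged and the other biotin-tagged. 3′-processing/strand-transfer products were captured on streptavidin plates and detected with anti-DIG-alkaline phosphatase and p-nitrophenyl phosphate.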

[2] = tested on: Human immunodeficiency virus; assay: Antiviral activity against wild type HIV assessed as inhibition of p24 antigen production after 48 hrs by cell based luciferase reporter gene assay; format: functional, organism-based; settings: Human immunodeficiency virus 1, 48 h
[3] = tested on: Human immunodeficiency virus; assay: Antiviral activity against raltegravir-resistant HIV expressing integrase Q148H/G140S mutant infected in HEK293T cells after 48 hrs by luciferase reporter gene assay; format: functional, organism-based; settings: Human immunodeficiency virus 1, HEK-293T
Outline: (§1)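 VSV-G-pseudotyped, env-deleted HIV-1 carrying luciferase in nef, made by cotransfecting 293T cells; integrase resistance mutations introduced by site-directed mutagenesis. 293T cells seeded 16 h before compound, preincubated with compound 4 h at 37 °C, then infected with virus giving about 10,000 luciferase light units without compound. Luciferase read 48 h post-infection.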

[4] = tested on: Human immunodeficiency virus; assay: Antiviral activity against raltegravir-resistant HIV expressing integrase N155H/E92Q mutant infected in HEK293T cells after 48 hrs by luciferase reporter gene assay; format: functional, organism-based, HEK-293T; outline: as §1
[5] = tested on: Human immunodeficiency virus; assay: Antiviral activity against wild type HIV assessed as inhibition of p24 antigen production after 48 hrs by cell based luciferase reporter gene assay in presence of 10% normal human serum; format: functional, organism-based; settings: Human immunodeficiency virus 1, 48 h
[6] = tested on: Human immunodeficiency virus; assay: Antiviral activity against wild type HIV assessed as inhibition of p24 antigen production after 48 hrs by cell based luciferase reporter gene assay in presence of 50% normal human serum; format: functional, organism-based; settings: Human immunodeficiency virus 1, 48 h
[7] = tested on: Human immunodeficiency virus; assay: Antiviral activity against raltegravir-resistant HIV expressing integrase Q148H/G140S mutant infected in HEK293T cells after 48 hrs by luciferase reporter gene assay in presence of 10% FBS; format: functional, organism-based; settings: Human immunodeficiency virus 1, HEK-293T; outline: as §1
[8] = tested on: Human immunodeficiency virus; assay: Antiviral activity against raltegravir-resistant HIV expressing integrase N155H/E92Q mutant infected in HEK293T cells after 48 hrs by luciferase reporter gene assay in presence of 10% FBS; format: functional, organism-based; settings: Human immunodeficiency virus 1, HEK-293T; outline: as §1
[9] = Half life in microsomes; format: ADME, Microsome
[10] = Human immunodeficiency virus 1, HEK-293T, 48 h, read-out: EC50

Compound	IC50 ([1]; read-out: IC50)	EC50 [2]	EC50 [3]	EC50 ([4]; hek-293t)	EC50 [4, 10]	EC50 [5]	EC50 [6]	EC50 [7]	EC50 [8]	half-life [9]	IC50 [1]
CC(=O)c1cc(N2CCOCC2)cn2c(=O)c(O)c(-c3ncc(Cc4ccc(F)cc4)s3)nc12	15 nM	9.5 nM	885 nM	Not Active	–	–	–	–	–	–	–
O=C1OCCN1c1cc(N2CCOCC2)cn2c(=O)c(O)c(-c3ncc(Cc4ccc(F)cc4)s3)nc12	26 nM	7.1 nM	108 nM	–	25 nM	–	–	–	–	–	–
CN1CCN(c2cc(N(C)C)cn3c(=O)c(O)c(-c4ncc(Cc5ccc(F)cc5)s4)nc23)C1=O	90 nM	19.5 nM	92.5 nM	–	32.5 nM	–	–	–	–	–	–
O=C1CNCCN1c1cc(N2CCOCC2)cn2c(=O)c(O)c(-c3ncc(Cc4ccc(F)cc4)s3)nc12	–	–	–	–	–	4 nM	6.1 nM	34.5 nM	6.7 nM	52 min	–
COc1cc(N2CCOCC2)cn2c(=O)c(O)c(-c3ncc(Cc4ccc(F)cc4)s3)nc12	–	100 nM	5900 nM	Not Active	–	–	–	–	–	–	Not Active
CC(C)N(C)C(=O)Nc1cc(N2CCOCC2)cn2c(=O)c(O)c(-c3ncc(Cc4ccc(F)cc4)s3)nc12	–	22 nM	> 10000 nM	Not Active	–	–	–	–	–	–	Not Active
CN1CCN(c2cc(N3CCNCC3=O)cn3c(=O)c(O)c(-c4ncc(Cc5ccc(F)cc5)s4)nc23)C1=O	–	27 nM	1100 nM	Not Active	–	–	–	–	–	–	Not Active
O=C1CCCN1c1cc(N2CCOCC2)cn2c(=O)c(O)c(-c3ncc(Cc4ccc(F)cc4)s3)nc12	–	21 nM	335 nM	Not Active	–	–	–	–	–	–	Not Active
O=c1c(O)c(-c2ncc(Cc3ccc(F)cc3)s2)nc2ccc(N3CCOCC3)cn12	20 nM	32 nM	3000 nM	–	74.5 nM	–	–	–	–	–	–
O=c1c(O)c(-c2ncc(Cc3ccc(F)cc3)s2)nc2c(Br)cc(N3CCOCC3)cn12	42 nM	14 nM	2500 nM	–	19 nM	–	–	–	–	–	–
O=C(c1cc(N2CCOCC2)cn2c(=O)c(O)c(-c3ncc(Cc4ccc(F)cc4)s3)nc12)N1CCCC1	70 nM	81 nM	1180 nM	–	200 nM	–	–	–	–	–	–
CC1CN(C)CCN1c1cc(N2CCCOC2=O)c2nc(-c3ncc(Cc4ccc(F)cc4)s3)c(O)c(=O)n2c1 (stereo not drawn)	–	–	–	–	–	4.2 nM	5.5 nM	40.5 nM	5.2 nM	18 min	–
CC(NC1CC1)c1cc(N2CCN(C)C2=O)c2nc(-c3ncc(Cc4ccc(F)cc4)s3)c(O)c(=O)n2c1 (stereo not drawn)	–	11.5 nM	268 nM	Not Active	–	–	–	–	–	–	Not Active
O=c1c(O)c(-c2ncc(Cc3ccc(F)cc3)s2)nc2c(N3CCCS3(=O)=O)cc(N3CCOCC3)cn12	48 nM	6.4 nM	280 nM	–	49.5 nM	–	–	–	–	–	–
CN1CCCN(c2cc(N3CCOCC3)cn3c(=O)c(O)c(-c4ncc(Cc5ccc(F)cc5)s4)nc23)C1=O	–	11.5 nM	34 nM	–	21.5 nM	–	–	–	–	–	Not Active
CN1CCN(c2cc(N3CCOCC3)cn3c(=O)c(O)c(-c4ncc(Cc5ccc(F)cc5)s4)nc23)S1(=O)=O	38 nM	8.5 nM	112 nM	–	18.5 nM	–	–	–	–	–	–
CN1CCN(c2cc(N3CCOCC3)cn3c(=O)c(O)c(-c4ncc(Cc5ccc(F)cc5)s4)nc23)C1=O	47 nM	24 nM	71 nM	–	10 nM	–	–	–	–	–	–
CN1CCN(c2cc(CN3CCOCC3)cn3c(=O)c(O)c(-c4ncc(Cc5ccc(F)cc5)s4)nc23)C1=O	25 nM	3.5 nM	243 nM	–	14.5 nM	–	–	–	–	–	–
CC(c1cc(N2CCOCC2)cn2c(=O)c(O)c(-c3ncc(Cc4ccc(F)cc4)s3)nc12)N1CCCCC1 (stereo not drawn)	–	110 nM	5500 nM	Not Active	–	–	–	–	–	–	Not Active
CN1CCN(c2cc(N3CCCOC3=O)c3nc(-c4ncc(Cc5ccc(F)cc5)s4)c(O)c(=O)n3c2)CC1	–	–	–	–	–	3.5 nM	6.6 nM	29.5 nM	4.9 nM	67.8 min	–
CC(C)N1CCN(c2cc(N3CCOCC3)cn3c(=O)c(O)c(-c4ncc(Cc5ccc(F)cc5)s4)nc23)C1=O	19 nM	7.5 nM	18 nM	–	9.7 nM	–	–	–	–	–	–
CC(C)N1CCN(c2cc(N3CCN(C)C3=O)c3nc(-c4ncc(Cc5ccc(F)cc5)s4)c(O)c(=O)n3c2)CC1	19 nM	6.8 nM	21 nM	–	8.9 nM	–	–	–	–	–	–
CC(O)c1cc(N2CCOCC2)cn2c(=O)c(O)c(-c3ncc(Cc4ccc(F)cc4)s3)nc12 (stereo not drawn)	–	10.5 nM	800 nM	Not Active	–	–	–	–	–	–	Not Active
CC(C)N(C)C(=O)N(C)c1cc(N2CCOCC2)cn2c(=O)c(O)c(-c3ncc(Cc4ccc(F)cc4)s3)nc12	–	16.5 nM	120 nM	Not Active	–	–	–	–	–	–	Not Active
O=C1OCCCN1c1cc(N2CCOCC2)cn2c(=O)c(O)c(-c3ncc(Cc4ccc(F)cc4)s3)nc12	–	4.3 nM	16.5 nM	–	10.5 nM	–	–	–	–	–	Not Active
